# Laboratory results taken from PubChem BioAssay.
# Active and inactive are the calls of the source.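 How the source made its calls, unless noted: active means viability at or below 30% in both replicate assays; inconclusive means viability at or below 30% in just one of the two assays; inactive means the rest.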
# Legend:
# [1] = reducers of endogenous Her2 protein level, primary screen, SKBR3 breast tumor cells, AlphaScreen, ATP viability (AID 461;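 active means Her2 level under about 52% in both replicate screens, with viability over 70% of control, limit read from the data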;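 on Her2 level: lower value means less Her2 protein in the cells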;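 on viability: percent of carrier control wells set as 100% viability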); conditions: 18-24 h, measured here: SKBR3 viability, ATP luminescence, at 10 µM
# [2] = target: Receptor tyrosine-protein kinase erbB-2 (Homo sapiens) (UniProt P04626); experiment: as above; conditions: 18-24 h, at 10 µM, stronger effect = lower value
# Receptor tyrosine-protein kinase erbB-2 (Homo sapiens), sequence (P04626 whole entry, looked up): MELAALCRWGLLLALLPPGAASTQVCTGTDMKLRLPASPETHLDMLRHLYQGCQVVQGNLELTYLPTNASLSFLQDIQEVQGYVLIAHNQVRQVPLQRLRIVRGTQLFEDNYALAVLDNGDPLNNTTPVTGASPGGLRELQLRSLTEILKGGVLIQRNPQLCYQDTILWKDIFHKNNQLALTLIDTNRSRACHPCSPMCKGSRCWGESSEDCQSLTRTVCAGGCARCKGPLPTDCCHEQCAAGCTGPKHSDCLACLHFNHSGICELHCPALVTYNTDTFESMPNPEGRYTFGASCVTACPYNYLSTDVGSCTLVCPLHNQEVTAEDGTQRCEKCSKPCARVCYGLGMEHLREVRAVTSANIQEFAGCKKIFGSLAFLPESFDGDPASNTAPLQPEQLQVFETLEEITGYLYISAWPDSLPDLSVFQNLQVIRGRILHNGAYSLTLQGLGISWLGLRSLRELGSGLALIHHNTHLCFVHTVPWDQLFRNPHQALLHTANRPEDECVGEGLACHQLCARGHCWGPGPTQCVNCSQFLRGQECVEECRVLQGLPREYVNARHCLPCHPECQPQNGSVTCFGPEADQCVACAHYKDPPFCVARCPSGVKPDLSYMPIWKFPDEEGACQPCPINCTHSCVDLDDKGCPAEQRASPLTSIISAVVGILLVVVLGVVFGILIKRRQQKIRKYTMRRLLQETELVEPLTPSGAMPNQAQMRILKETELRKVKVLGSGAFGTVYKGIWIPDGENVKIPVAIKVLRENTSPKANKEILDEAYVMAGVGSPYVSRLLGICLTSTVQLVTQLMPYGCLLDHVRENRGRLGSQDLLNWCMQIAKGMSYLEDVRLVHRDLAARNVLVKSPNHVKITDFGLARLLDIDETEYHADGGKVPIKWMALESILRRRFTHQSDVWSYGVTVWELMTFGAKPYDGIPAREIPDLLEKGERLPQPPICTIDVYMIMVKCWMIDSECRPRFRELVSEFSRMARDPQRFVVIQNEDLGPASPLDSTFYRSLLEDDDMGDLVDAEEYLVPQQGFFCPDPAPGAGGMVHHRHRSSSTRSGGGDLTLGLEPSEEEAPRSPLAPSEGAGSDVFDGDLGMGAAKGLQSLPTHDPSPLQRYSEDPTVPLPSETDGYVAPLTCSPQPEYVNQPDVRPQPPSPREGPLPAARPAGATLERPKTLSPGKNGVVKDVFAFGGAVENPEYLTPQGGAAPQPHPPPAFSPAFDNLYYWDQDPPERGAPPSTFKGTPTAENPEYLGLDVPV
# [3] = SK-BR-3 cell growth inhibitors, pilot screen, 24 h, human (AID 572;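 active means viability at or below 10% of carrier control in both of two separate runs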;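 further: compound exposure lasted between 18 and 24 h rather than exactly 24 h; 100% = carrier-treated control wells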); conditions: SK-BR-3 viability, CellTiter-Glo luminescence, at 10 µM, stronger effect = lower value
# [4] = HUVEC growth inhibition – cell-based, human, primary screen (AID 575); conditions: HUVEC proliferation, CellTiter-Glo luminescence, 72 h; at 10 µM; stronger effect = lower value;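 further: 100% = median of untreated cell wells with 0.1% DMSO on each plate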
# How it was run: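 Test system: primary human umbilical vein endothelial cells. Quantity: 1250 cells/well. Compound: single 10 µM dose, 0.1% DMSO, from 5x medium stock. Timing: 72 h treatment at 37 °C. Detection: ATP-based CellTiter-Glo luminescent read. Benchmarks: vehicle and MePR control wells. Format: 384-well plates coated with collagen.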
# [5] = growth inhibitors of H69AR lung tumor, primary screen, human, duplicate replicates (AID 580;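 active means viability at or under a set limit in both replicates, limit being median viability minus 3 SD, cut at about 48% in these data, passing the limit was not always enough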;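 further: 100% = mean luminescence of untreated wells and 0% = no signal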); conditions: H69AR lung tumor cells viability, ATP luminescence, 72 h; at 10 µM; stronger effect = lower value
# [6] = reversal of MRP1-mediated doxorubicin resistance, pilot screen, H69AR cells, doxorubicin co-treatment (AID 601;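 active means viability loss from added drug above about 55%, and viability with drug at most 40%, in both replicates, limit read from the data, passing the limit was not always enough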); conditions: CellTiter-Glo, 72 h, at 10 µM; for differential viability (reversal): stronger effect = higher value
# [7] = 384-well plate pilot, post-Golgi transport modulator project, inhibition of yeast transport mutant growth (AID 636; in the data active means inhibition above about 31%); conditions: absorbance 615 nm, about 18 h, stronger effect = higher value
# [8] = growth suppression of yeast trafficking mutant, preliminary HTS, modulators of trafficking downstream of Golgi apparatus project, 1536-format plate, OD 615 nm (AID 637; in the data active means inhibition above about 30%); conditions: yeast transport mutant growth, absorbance 615 nm, 18 h; stronger effect = higher value
# [9] = H69AR cells + 2 uM doxorubicin, measured here: viability with 2 uM doxorubicin, stronger effect = lower value
# [10] = H69AR cells, compound alone cytotoxicity
Structure (SMILES),viability [1] [%],Her2 level [2],viability [3],viability [4],viability [5],differential viability (reversal) ([6]; H69AR cells + 2 uM doxorubicin),"viability [6, 9] [%]","viability [6, 10] [%]",inhibition [7],inhibition [8]
O=C(Nc1ccc(N2CCOCC2)c(F)c1)c1ccncc1,97,99% (inactive),97% (inactive),114% (inactive),96.6% (inactive),12.5% (inactive),84.2,96.6,-4.27% (inactive),1.64% (inactive)
COc1ccc2nc(NC(=O)c3ccoc3C)sc2c1,99,87.5% (inactive),99% (inactive),23.9% (active),26.1% (active),-13.7% (inactive),39.8,26.1,-3.82% (inactive),6.33% (inactive)
CCCn1nnnc1SCC(=O)c1ccc2c(c1)OCCO2,90,108% (inactive),90% (inactive),110% (inactive),106% (inactive),13.4% (inactive),92.8,106,2.67% (inactive),10.7% (inactive)
CCOC(=O)C1=C(C)Nc2ncnn2C1c1cc(OC)ccc1OC (stereo not given),92.5,84.5% (inactive),92.5% (inactive),84.6% (inactive),81.8% (inactive),0.51% (inactive),81.3,81.8,-6.22% (inactive),1.17% (inactive)
CCN(CC)c1ccc(-c2c(C#N)c(N)nc(OC)c2C#N)cc1,75.5,88.5% (inactive),75.5% (inactive),81.3% (inactive),79.4% (inactive),-4.16% (inactive),83.5,79.4,-1.17% (inactive),-8.36% (inactive)
Cc1ccccc1C(=O)Nc1c(C(=O)N2CCCC2)cnn1-c1ccccc1,112,79% (inactive),112% (inactive),106% (inactive),91.9% (inactive),9.86% (inactive),82,91.9,-7.7% (inactive),-0.63% (inactive)
CCOC(=O)N1CCN(S(=O)(=O)c2ccc(F)c(C(=O)Nc3cc(C)cc(C)c3)c2)CC1,76,112% (inactive),76% (inactive),78.6% (inactive),83.3% (inactive),1.41% (inactive),81.9,83.3,-2.11% (inactive),-11.8% (inactive)
